# Legend:
# [1] = tested on: Mus musculus; assay: Effect on locomotor activity in Swiss Albino mouse assessed as number of crossings in 6 mins at 5 mg/kg administered 30 mins before the test; type: functional
# Procedure, shortened: (§1)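 Male Albino Swiss mice (24–28 g) given compound ip (suspension in 1% aqueous Tween 80, 10 ml/kg). Animals housed singly in plastic cages in a multichannel photobeam activity monitor. Ambulation crossings counted over first 6 min and over 30-min session. n = 9-10/group; one-way ANOVA then Dunnett's test.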
# [2] = Displacement of [3H]prazosin from adrenergic alpha1 receptor in rat cortical membranes; type: cell membranes, Membrane
# Procedure, shortened: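 Rat cortical membranes with [3H]-prazosin; phentolamine defines nonspecific binding. 7–9 drug concentrations in triplicate, at least three separate experiments; stopped by GF/B filtration with three ice-cold buffer washes, bound radioactivity by liquid scintillation counting; Ki from non-linear regression and Cheng-Prusoff equation.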
# [3] = tested on: Mus musculus; assay: Effect on locomotor activity in Swiss Albino mouse assessed as number of crossings in 6 mins at 10 mg/kg administered 30 mins before the test; type: functional; procedure, shortened: as §1
# [4] = organism: Mus musculus; settings: Swiss Albino, 5 mg/kg
# [5] = tested on: Rattus norvegicus; assay: Effect on 8-OH-DPAT-induced lower lip retraction in Wistar rat at 2.5 mg/kg; type: functional
# [6] = organism: Mus musculus; settings: Swiss Albino, 5 mg/kg; remark: listed apart in the source
# [7] = organism: Mus musculus; settings: Swiss Albino, 10 mg/kg
# [8] = organism: Mus musculus; settings: Swiss Albino, 10 mg/kg; remark: listed apart in the source
# [9] = tested on: Mus musculus; assay: Antidepressant activity in Swiss Albino mouse assessed as immobility time during final 4 mins of 6 mins session at 10 mg/kg administered 30 mins before the test by forced-swimming test; type: functional
# Procedure, shortened: (§2)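 Male Albino Swiss mice (24–28 g), compound given ip in 1% aqueous Tween 80 (10 ml/kg), 30 min before test. Mouse placed singly in glass cylinder (25 cm high, 10 cm diameter) holding 6 cm water at 23–25 °C for 6 min; immobility (floating, only small head-keeping movements) timed over last 4 min. n = 9-10 per group; one-way ANOVA then Dunnett's test.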
# [10] = tested on: Rattus norvegicus; assay: Effect on lower lip retraction in Wistar rat at 5 mg/kg; type: functional
# Procedure, shortened: (§3)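 Male Wistar rats (290–310 g) dosed ip in 1% Tween 80 (2 ml/kg), caged singly; lower lip retraction scored 15, 30 and 45 min after dosing as 0 (incisors not visible), 0.5 (partly) or 1 (completely visible), totals up to 3 per rat. n = 6 per group; one-way ANOVA followed by Dunnett's test.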
# [11] = tested on: Mus musculus; assay: Effect on locomotor activity in Swiss Albino mouse assessed as number of crossings in 30 mins at 5 mg/kg administered 30 mins before the test; type: functional
# Procedure, shortened: (§4)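 Male Albino Swiss mice given compound ip (1% Tween 80, 10 ml/kg) 30 min before placement singly in plastic cages in a multichannel photobeam activity monitor; ambulation crossings counted over the first 6 min and over a 30 min session. n = 9-10 per group; ANOVA then Dunnett's test.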
# [12] = tested on: Rattus norvegicus; assay: Effect on lower lip retraction in Wistar rat at 10 mg/kg; type: functional; procedure, shortened: as §3
# [13] = organism: Mus musculus; settings: Swiss Albino, 10 mg/kg; remark: listed apart in the source
# [14] = biological target: D(2) dopamine receptor (Rattus norvegicus, UniProt P61169); assay: Displacement of [3H]spiperone from dopamine D2 receptor in rat striatal membranes; type: cell membranes, Membrane
# Chain of D(2) dopamine receptor (P61169 whole entry): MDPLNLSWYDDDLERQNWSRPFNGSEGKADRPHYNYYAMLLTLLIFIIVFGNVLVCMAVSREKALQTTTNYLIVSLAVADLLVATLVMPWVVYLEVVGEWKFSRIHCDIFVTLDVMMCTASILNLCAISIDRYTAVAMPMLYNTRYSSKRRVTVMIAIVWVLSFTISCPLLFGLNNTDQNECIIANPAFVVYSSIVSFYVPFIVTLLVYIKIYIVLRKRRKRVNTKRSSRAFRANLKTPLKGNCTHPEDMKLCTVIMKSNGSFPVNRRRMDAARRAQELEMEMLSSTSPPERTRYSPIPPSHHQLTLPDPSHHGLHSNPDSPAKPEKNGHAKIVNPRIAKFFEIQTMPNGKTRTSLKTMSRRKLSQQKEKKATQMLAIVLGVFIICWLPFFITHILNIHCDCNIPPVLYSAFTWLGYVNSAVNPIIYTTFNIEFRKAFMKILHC
# Procedure, shortened: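 Competition binding on rat striatal membranes using [3H]-spiperone, butaclamol for nonspecific binding; filtration through GF/B filters and scintillation counting. Run at two compound concentrations, each in triplicate, and affinity expressed as estimated Ki.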
# [15] = organism: Mus musculus; settings: Swiss Albino, 5 mg/kg; remark: listed apart in the source
# [16] = organism: Mus musculus; settings: Swiss Albino, 5 mg/kg; remark: listed apart in the source
# [17] = tested on: Mus musculus; assay: Effect on locomotor activity in Swiss Albino mouse assessed as number of crossings in 30 mins at 10 mg/kg administered 30 mins before the test; type: functional; procedure, shortened: as §4
# [18] = organism: Mus musculus; settings: Swiss Albino, 10 mg/kg; remark: listed apart in the source
# [19] = tested on: Mus musculus; assay: Anxiolytic activity in Swiss Albino mouse assessed as number of punished crossings for 60 secs at 2.5 mg/kg administered 30 mins before the test by four-plate test; type: functional
# Procedure, shortened: (§5)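 Male Albino Swiss mice (24–28 g), compound suspended in 1% aqueous Tween 80, given ip (10 ml/kg). Mouse placed in box with four metal floor plates, 15 s exploration, then floor electrified (120 V, 0.5 s) at each plate-to-plate crossing, no new shock for 3 s. Punished crossings counted over 60 s. n = 9-10/group; one-way ANOVA then Dunnett's test.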
# [20] = biological target: T1, 5-hydroxytryptamine receptor 1A (Rattus norvegicus, UniProt P19327); assay: Displacement of [3H]8-OH-DPAT from 5HT1A in rat hippocampal membranes; type: cell membranes, Hippocampus, Membrane
# T1 sequence (P19327 whole entry): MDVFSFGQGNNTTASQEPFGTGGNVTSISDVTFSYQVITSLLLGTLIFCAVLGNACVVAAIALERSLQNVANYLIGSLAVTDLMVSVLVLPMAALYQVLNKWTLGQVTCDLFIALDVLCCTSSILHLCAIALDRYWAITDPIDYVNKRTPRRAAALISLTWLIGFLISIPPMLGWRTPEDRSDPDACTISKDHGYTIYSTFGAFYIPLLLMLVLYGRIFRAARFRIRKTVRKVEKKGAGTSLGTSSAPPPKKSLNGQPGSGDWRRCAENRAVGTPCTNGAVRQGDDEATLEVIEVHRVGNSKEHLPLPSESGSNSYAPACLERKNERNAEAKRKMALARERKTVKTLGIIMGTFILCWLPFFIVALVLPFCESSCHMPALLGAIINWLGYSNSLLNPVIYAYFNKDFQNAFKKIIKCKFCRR
# Procedure, shortened: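 Rat hippocampal membranes, [3H]-8-OH-DPAT as radioligand, 5-HT defining nonspecific binding. 7–9 drug concentrations run in triplicate, at least three separate experiments. Filtration through GF/B filters with three ice-cold buffer washes, scintillation counting. Ki from non-linear regression of binding isotherms via Cheng-Prusoff equation.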
# [21] = organism: Mus musculus; settings: Swiss Albino, 10 mg/kg; remark: listed apart in the source
# [22] = tested on: Mus musculus; assay: Anxiolytic activity in Swiss Albino mouse assessed as number of punished crossings for 60 secs at 10 mg/kg administered 30 mins before the test by four-plate test; type: functional; procedure, shortened: as §5
# [23] = tested on: Mus musculus; assay: Anxiolytic activity in Swiss Albino mouse assessed as number of punished crossings for 60 secs at 5 mg/kg administered 30 mins before the test by four-plate test; type: functional
# Procedure, shortened: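 Male Albino Swiss mice dosed ip (1% aqueous Tween 80, 10 ml/kg) 30 min beforehand. Opaque box floored with four metal plates; 15 s free exploration, then each plate-to-plate crossing triggers a 0.5 s, 120 V floor shock, with no new shock for 3 s if running continues. Punished crossings counted over 60 s; n = 9-10, ANOVA plus Dunnett's test.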
# [24] = organism: Mus musculus; settings: Swiss Albino, 10 mg/kg; remark: listed apart in the source
# [25] = biological target: 5-hydroxytryptamine receptor 7 (Homo sapiens, UniProt P34969); assay: Displacement of [3H]5-CT from human 5HT7 expressed in HEK293 cells; type: cell-based
# Chain of 5-hydroxytryptamine receptor 7 (P34969 whole entry): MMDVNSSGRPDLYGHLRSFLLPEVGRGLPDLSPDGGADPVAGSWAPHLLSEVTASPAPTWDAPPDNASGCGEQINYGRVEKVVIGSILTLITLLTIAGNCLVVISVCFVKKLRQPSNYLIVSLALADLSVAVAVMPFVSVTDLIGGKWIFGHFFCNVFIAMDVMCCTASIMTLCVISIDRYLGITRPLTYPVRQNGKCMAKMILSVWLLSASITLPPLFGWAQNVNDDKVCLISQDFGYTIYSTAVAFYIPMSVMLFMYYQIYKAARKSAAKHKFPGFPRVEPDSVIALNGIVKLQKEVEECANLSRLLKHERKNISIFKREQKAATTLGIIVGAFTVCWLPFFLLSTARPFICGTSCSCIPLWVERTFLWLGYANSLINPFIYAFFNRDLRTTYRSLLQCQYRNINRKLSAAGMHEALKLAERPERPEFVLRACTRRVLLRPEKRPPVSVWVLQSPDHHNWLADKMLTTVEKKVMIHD
# Procedure, shortened: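 HEK293 cells stably transfected with human 5-HT7(b) cDNA; membranes (10 µg protein) incubated 1 h at 37 °C in 50 mM Tris-HCl pH 7.4 with 4 mM MgCl2, 0.1 mM pargyline, 0.1% ascorbic acid, 0.5 nM [3H]-5-CT and 7–9 test concentrations in triplicate; 10 µM 5-HT defines nonspecific binding. GF/B filtration, scintillation counting; Ki via Cheng-Prusoff from ≥3 experiments.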
# [26] = tested on: Rattus norvegicus; assay: Effect on lower lip retraction in Wistar rat at 2.5 mg/kg; type: functional; procedure, shortened: as §3
# [27] = tested on: Mus musculus; assay: Antidepressant activity in Swiss Albino mouse assessed as immobility time during final 4 mins of 6 mins session at 5 mg/kg administered 30 mins before the test by forced-swimming test; type: functional; procedure, shortened: as §2
# [28] = tested on: Rattus norvegicus; assay: Effect on 8-OH-DPAT-induced lower lip retraction in Wistar rat at 10 mg/kg; type: functional
# [29] = organism: Mus musculus; settings: Swiss Albino, 20 mg/kg
# [30] = organism: Mus musculus; settings: Swiss Albino, 10 mg/kg; remark: listed apart in the source
# [31] = organism: Mus musculus; settings: Swiss Albino, 20 mg/kg; remark: listed apart in the source
# [32] = organism: Mus musculus; settings: Swiss Albino, 20 mg/kg; remark: listed apart in the source
# [33] = organism: Mus musculus; settings: Swiss Albino, 20 mg/kg; remark: listed apart in the source
# [34] = organism: Mus musculus; settings: Swiss Albino, 20 mg/kg; remark: listed apart in the source
# [35] = tested on: Rattus norvegicus; assay: Effect on 8-OH-DPAT-induced lower lip retraction in Wistar rat at 5 mg/kg; type: functional
# [36] = tested on: Rattus norvegicus; assay: Effect on lower lip retraction in Wistar rat at 20 mg/kg; type: functional; procedure, shortened: as §3
# [37] = tested on: Rattus norvegicus; assay: Effect on 8-OH-DPAT-induced lower lip retraction in Wistar rat at 20 mg/kg; type: functional
# [38] = tested on: Rattus norvegicus; assay: Effect on 8-OH-DPAT-induced lower lip retraction in Wistar rat at 0.1 mg/kg; type: functional
# [39] = tested on: Rattus norvegicus; assay: Effect on lower lip retraction in Wistar rat at 0.1 mg/kg; type: functional; procedure, shortened: as §3
SMILES,Ki [2],deltaT [4],Activity [5],deltaT [6],deltaT [7],deltaT [8],Activity [10],Activity [12],Ki [14],deltaT [15],deltaT [16],deltaT [18],Ki [20],deltaT [21],Ki [25],Activity [26],Activity [28],further results
O=C1CCCC(=O)N1CCCCN1CCN(c2cccc(C(F)(F)F)c2)CC1,101 nM,-0.5 °C,2.2,-0.4 °C,-1.3 °C,-0.9 °C,2.6,2.8,> 5000 nM,-0.4 °C,-0.1 °C,-1 °C,3 nM,-1.1 °C,21 nM,1.6,–,Activity [1]: 217.1; Activity [3]: 16.3; Activity [9]: 196.7 s; Activity [11]: 526.2; deltaT [13]: -1 °C; Activity [17]: 179.3; Activity [19]: 4.3; Activity [22]: 5.2; Activity [23]: 5.8; deltaT [24]: -0.8 °C; Activity [27]: 183.9 s
O=C1C2=C(CCCC2)C(=O)N1CCCCN1CCN(c2cccc(C(F)(F)F)c2)CC1,30 nM,–,2.3,–,0.2 °C,0 °C,2.2,2.2,> 5000 nM,–,–,0 °C,5.9 nM,0 °C,134 nM,1.9,1.1,deltaT [29]: -0.6 °C; deltaT [30]: -0.2 °C; deltaT [31]: -1.3 °C; deltaT [32]: -1.1 °C; deltaT [33]: -1.3 °C; deltaT [34]: -1.8 °C; Activity [35]: 1.5
CC1C(=O)N(CCCCN2CCN(c3cccc(C(F)(F)F)c3)CC2)C(=O)C1C (stereo not given),48 nM,-0.6 °C,–,-0.4 °C,-0.1 °C,-0.2 °C,–,1.3,4370 nM,-0.2 °C,0 °C,-0.4 °C,2.2 nM,-0.2 °C,107 nM,–,1.4,Activity [36]: 1.3; Activity [37]: 0.2
"COc1ccccc1N1CCN(CCN(C(=O)C2CCCCC2)c2ccccn2)CC1 [WAY-100,635]",–,–,–,–,–,–,–,–,–,–,–,–,–,–,–,–,–,Activity [38]: 0.2; Activity [39]: 0
